Series [1] deals with Staphylococcus aureus. Description: Bactericidal activity against methicillin-resistant Staphylococcus aureus NMI 2541 K assessed as inhibition of microbial growth by CLSI based microdilution method. Type of series: functional.
A short description of series [2]: Selectivity ratio of IC50 for cytotoxicity against human MRC5 cells assessed as inhibition of cell growth to MIC for antibacterial activity against methicillin-resistant Staphylococcus aureus NMI 664 K assessed as inhibition of microbial growth by broth-microdilution method. Type of series: toxicity, cell-based. A general note: Broth dilution looks for growth in wells or tubes with falling amounts of substance.

Series [3] in a line: Selectivity ratio of IC50 for cytotoxicity against human MRC5 cells assessed as inhibition of cell growth to MIC for antibacterial activity against methicillin-resistant Staphylococcus aureus NMI 1991 K assessed as inhibition of microbial growth by broth-microdilution method. The series is classed as toxicity, cell-based.
A short description of series [4]: Selectivity ratio of IC50 for cytotoxicity against human MRC5 cells assessed as inhibition of cell growth to MIC for antibacterial activity against methicillin-resistant Staphylococcus aureus NMI 1712 K assessed as inhibition of microbial growth by broth-microdilution method. The series is classed as toxicity, cell-based.
The next series relates to Enterococcus faecium. Description: Antibacterial activity against Enterococcus faecium ATCC 6057 assessed as diameter of inhibition zone by CLSI based disc-diffusion method. Type of series: functional. The essentials: (§1)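 Strains were stored at −80 °C, then subcultured twice on tryptic soy agar for 24–48 h at 30 °C before the disc-diffusion test. The result was recorded as the inhibition-zone diameter.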
(In general: In agar diffusion tests the substance spreads into inoculated agar from a disc or well.)

Series [5] deals with Staphylococcus aureus. Briefly: Antibacterial activity against methicillin-resistant Staphylococcus aureus ATCC 43300 assessed as diameter of inhibition zone by CLSI based disc-diffusion method. Type of series: functional. The essentials: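 Disc-diffusion on standard strain subcultured twice on tryptic soy agar (24–48 h, 30 °C) after storage at −80 °C; inhibition zone diameter read; linezolid disc (0.03 mg) as reference.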

The test system of another series is Enterococcus faecalis. Description: Antibacterial activity against Enterococcus faecalis ATCC 29212 assessed as diameter of inhibition zone by CLSI based disc-diffusion method. Type of series: functional. The procedure, abridged:
as §1

A short description of series [6]: Selectivity ratio of IC50 for cytotoxicity against human MRC5 cells assessed as inhibition of cell growth to MIC for antibacterial activity against methicillin-resistant Staphylococcus aureus NMI 2541 K assessed as inhibition of microbial growth by broth-microdilution method. The series is classed as toxicity, cell-based.
Another series has as its system Bacillus subtilis. Description: Antibacterial activity against Bacillus subtilis ATCC 6633 assessed as diameter of inhibition zone by CLSI based disc-diffusion method. The series is classed as functional. The procedure, abridged: as §1
Series [7] can be described thus: Selectivity ratio of IC50 for cytotoxicity against human MRC5 cells assessed as inhibition of cell growth to MIC for antibacterial activity against methicillin-resistant Staphylococcus aureus ATCC 43300 assessed as inhibition of microbial growth. Type of series: toxicity, cell-based.
Series [8] in a line: Selectivity ratio of IC50 for cytotoxicity against human MRC5 cells assessed as inhibition of cell growth to MIC for antibacterial activity against methicillin-resistant Staphylococcus aureus NMI 1576 K assessed as inhibition of microbial growth by broth-microdilution method. Type of series: toxicity, cell-based.
Series [9] has as its system Staphylococcus epidermidis. Briefly: Antibacterial activity against Staphylococcus epidermidis ATCC 12228 assessed as diameter of inhibition zone by CLSI based disc-diffusion method. Type of series: functional. The essentials:
as §1

What is called MBC is the smallest concentration meeting the test's criterion for killing.

Take `CCOP(=O)(OCC)Sc1c(F)cc2c(c1F)[Si](C)(C)OB2O`: the MBC with Staphylococcus aureus [1] is more than 12.5 µg/mL. Besides, the selectivity ratio in series [2], in [3], in series [4], in series [6], in series [7] and in series [8] was more than 32 each time. The “diameter of the inhibition zone (DIZ)” value with Enterococcus faecium stood at 11 mm; in the series on Staphylococcus aureus [5], 27 mm; in the series on Enterococcus faecalis, 11 mm; in the series with Bacillus subtilis, 24 mm; in [9], 20 mm.

The record behind these values is ChEMBL document CHEMBL5532704, “Exploiting thiol-functionalized benzosiloxaboroles for achieving diverse substitution patterns - synthesis, characterization and biological evaluation of promising antibacterial agents” (RSC Med Chem, 2024).
